Compound activity (PubChem BioAssay)
Sampled rows, rich in hits. Any-hit rate of the full collection: about 4%.
H9c2 protect = modulators protecting cardiomyocytes from myocardial damage; 360,000 compounds, 0.63% hits; H9c2 cardiomyocytes, H2O2 injury protection, ATPLite, 2 h; AID 588492; protection from H2O2 cell death, % at 20 µM;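 active means compounds giving at least 50% protection of heart cells from peroxide-induced death in the single-dose screen, raw or plate-pattern-corrected value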;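 further: 0% = DMSO wells with peroxide and 100% = DMSO wells without peroxide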
SENP1 FRET inh = blocks the human SENP1 SUMO protease catalytic domain. recombinant SENP1 catalytic domain, CyPet-SUMO1-YPet FRET cleavage. AID 624204. inhibition, % at 10 µM. Q9P0U3. 360,000 compounds, 0.21% hits;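 active means inhibition at least 30% at 10 µM, raw YFP signal under a set limit, fluorescence ratio 0.5 to 1.5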;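 further: 0% = enzyme with DMSO and 100% = no enzyme wells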
Target sequence (Q9P0U3 419-644 limits assumed): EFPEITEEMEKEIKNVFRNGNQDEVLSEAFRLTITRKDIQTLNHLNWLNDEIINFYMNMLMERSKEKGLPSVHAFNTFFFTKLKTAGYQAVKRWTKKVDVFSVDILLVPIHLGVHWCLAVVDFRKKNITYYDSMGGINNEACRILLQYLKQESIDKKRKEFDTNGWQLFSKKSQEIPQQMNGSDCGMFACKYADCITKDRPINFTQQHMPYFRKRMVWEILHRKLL
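Material – human SENP1 catalytic domain · Input – SENP1 enzyme, 20 pM final · Compound dosing – single concentration of 10 µM compound, 0.5% DMSO final · Timing – enzyme reaction for 50 min at room temperature, dark · Measured by – FRET fluorescence in CFP and YFP emission channels · Control set – no-enzyme wells low, DMSO-plus-enzyme wells high control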
FAS TE block = inhibitors of human fatty acid synthase thioesterase domain. P49327. recombinant FAS-TE, OMFH fluorogenic substrate, fluorescence endpoint. inhibition, % at 15 µM. 360,000 compounds, 0.67% hits;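 active means compounds whose normalised, plate-corrected inhibition of enzyme fluorescence in the single-dose primary screen is 50% or more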;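 further: 0% = DMSO with enzyme and 100% = substrate without enzyme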
NR3A LBD binder = modulates the human NR3A ligand-binding domain; NR3A LBD differential scanning fluorimetry, Tm shift; 0% = protein alone, 100% = glycine-bound protein; Tm shift relative to glycine control, % at 25 µM; 340,000 compounds, 2.5% hits;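 active means melting temperature shift of at least 10% of the positive control shift, at one fixed dose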
Arr AP2 block = inhibitors of human beta-arrestin and AP2 interaction; FITC-arrestin peptide / GST-AP2 beads, flow cytometry; AP2 beta2 appendage carries R879A mutation; inhibition, % at 10 µM; 340,000 compounds, 0.31% hits; AID 504490;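 active means inhibition above a set limit, near 3 SD of compounds lacking own fluorescence, cut at about 54% in these data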;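 further: plate controls were DMSO wells for no effect and 5 µM unlabelled arrestin peptide for full effect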
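System: GST-tagged AP2 beta2-adaptin appendage (R879A) on 4 µm glutathione beads / Reagent: FITC-arrestin peptide, 50 nM / Detection: HyperCyt-sampled flow cytometry, FL1 channel, ex 488/em 535 nm / Timing: 12 min plus 1 h, RT / Buffer or medium: PBS plus Tween 20 (0.05%) and BSA (0.1%)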
iPSC survival up = hiPSC single-cell survival enhancement; ATPlite luminescence; 100% = ROCK inhibitor wells, 0% = DMSO; survival enhancement, % at 20 µM; 360,000 compounds, 0.044% hits; AID 602274; in the data active means survival enhancement above about 18%;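 further: cells exposed to compounds for 16 hours before the ATP read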
FAS-TE conf = FAS thioesterase (human) inhibition, confirmation; 2,300 compounds, 45% hits; shares compounds with FAS TE block; recombinant FAS-TE, OMFH fluorogenic substrate, fluorescence; inhibition, % at 15 µM;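 active means compounds inhibiting the enzyme by at least 50% at 15 µM in any one of the replicates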;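 further: 0% = enzyme with DMSO only and 100% = wells lacking enzyme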
An asterisk follows results filed as active; . = not tested or not shown.

SMILES | H9c2 protect | SENP1 FRET inh | FAS TE block | NR3A LBD binder | Arr AP2 block | iPSC survival up | FAS-TE conf
O=C(OCc1ccccc1)N1CCC2CC1c1cc(N3CCN(C(=S)NCCc4ccccc4)CC3)ccc12 (centres undefined) | -3 | 2 | 25 | . | . | 0 | .
CCCCS(=O)(=O)Nc1ccc2cn[nH]c2c1 | -4 | -3 | -7 | 1 | 2 | 1 | .
OCCNc1ncnc2c1ncn2[C@H]1CN(C2CCCC2)C[C@@H](CO)O1 | -3 | 1 | -10 | . | . | 1 | .
O=C(NCCc1cccc(Cl)c1)c1cc([N+](=O)[O-])ccc1Cl | 4 | 2 | 64* | -5 | 2 | 0 | 46
CCCS(=O)(=O)NC(=O)C1(C)CCN(C(=O)c2ccc3ccccc3n2)C1 (centres undefined) | 4 | 2 | -10 | . | . | 4 | .
C=CCOC(=O)COc1ccc2c(C)c(CC)c(=O)oc2c1 | 15 | 3 | 70* | -1 | 1 | 0 | 73*
O=C(NC1CCCC1)C(C1CC1)n1c(-c2ccnc3ccccc23)nc2ccccc21 (centres undefined) | . | 0 | . | . | . | . | .
Cc1ccc(S(=O)(=O)NCC2COc3ccccc3O2)cc1 (centres undefined) | -7 | 1 | 3 | 10 | 24 | 0 | .
O=c1oc(-c2ccco2)nc2sc3c(c12)CCCC3 | -15 | -91 | 66* | -1 | -8 | -1 | 24
O=C(Nc1ccccc1[N+](=O)[O-])OCC=Cc1ccccc1 | -8 | 2 | 55* | . | . | -1 | 59*
CC1=C(C(=O)N(C)C)CC(CC(=O)NCCCCc2ccccc2)C(=O)N1Cc1ccccc1 (centres undefined) | 4 | 3 | -4 | . | . | 1 | .
O=C(NC(Cc1c[nH]c2ccccc12)C(=O)N1CCOCC1)c1cccs1 (centres undefined) | 2 | 0 | -4 | 2 | 40 | -2 | .
NC(=O)CCC(C(=O)O)N1C(=O)C2C3CCC(C3)C2C1=O (centres undefined) | 7 | 1 | -11 | . | . | 3 | .
CC(=O)Nc1cccc(-c2ccnc3c2CC(C(=O)NCc2cccs2)O3)c1 (centres undefined) | 4 | -3 | -10 | . | . | -3 | .
CCOc1ccc2nc(Cl)c(C3CC(c4ccco4)=NN3S(=O)(=O)c3ccccc3)cc2c1 (centres undefined) | -2 | -7 | 53* | 0 | -5 | 0 | 24
O=C(CSc1nc2ccccc2c(=O)n1-c1ccc(F)cc1F)Nc1ccc2c(c1)CCC2 | -1 | 3 | 54* | -1 | 0 | 6 | 12
Cc1cc(C)c(C#N)c(N2CCN(CCOc3ccc(Cl)cc3)CC2)n1 | 5 | -2 | 50* | -4 | -12 | 1 | 33
CN(C)S(=O)(=O)c1ccc(N2CCCC2)c(C(=O)Nc2nc(-c3ccc(F)cc3)cs2)c1 | -2 | -8 | 56* | -6 | -6 | 0 | 24
O=c1c(Br)ccc(Br)cc1Br | -26 | -51 | 2 | -2 | 29 | 5 | .
O=C(COC(=O)c1c2c(nc3ccccc13)CCCC2)Nc1ccc2c(c1)OCO2 | 41 | -2 | 14 | -1 | 7 | -1 | .
Cc1ccccc1-n1c(SCC(=O)N/N=C/C=C/c2ccccc2[N+](=O)[O-])nc2ccccc2c1=O | -4 | 3 | 79* | -7 | -6 | -1 | 27
O=[N+]([O-])c1cccnc1NCCNc1ncc(C(F)(F)F)cc1Cl | -17 | -14 | 39 | -12 | -4 | 0 | .
COc1ccc(-c2oc3ccc(-c4cc(OC)c(OC)c(OC)c4)cc3c2C#Cc2ccccn2)cc1 | 23 | -7 | 23 | -8 | -9 | -1 | .
S=C1NC2(CCCC2)Nc2ccccc21 | 3 | 3 | -7 | -2 | 23 | 0 | .
COc1ccc(/C=C/C(=O)Nc2cc(S(=O)(=O)N3CCCCC3)ccc2N2CCCCC2)cc1OC | -6 | -2 | 90* | -3 | -2 | 0 | 8
SMILES | H9c2 protect | SENP1 FRET inh | FAS TE block | NR3A LBD binder | Arr AP2 block | iPSC survival up | FAS-TE conf
O=C(C/C=N\OCc1ccc([N+](=O)[O-])cc1)Nc1ccc(Br)cc1 | -8 | 1 | 55* | -1 | 4 | 4 | 57*
CCC(CO)n1c(SCc2cc([N+](=O)[O-])cc3c2OCOC3)nc2ccccc2c1=O (centres undefined) | 7 | 2 | 54* | -31 | 9 | 0 | 16
Cc1ccc2c(c1)[C@H]1[C@H](CO2)[C@H](c2ccccc2)[C@]2(C)C(=O)Nc3cc(Cl)ccc3C(=O)N12 | -4 | -1 | 93* | 1 | -1 | 1 | 30
COc1cc(/C=C2\SC(=O)N(Cc3ccc(F)cc3)C2=O)cc([N+](=O)[O-])c1O | -16 | 10 | 68* | 4 | -15 | 4 | 37
O=c1oc(-c2ccc(Cl)cc2[N+](=O)[O-])nc2ccccc12 | 16 | 2 | 62* | . | . | 1 | 20
COc1ccc(N2CCN(c3c(S(=O)(=O)c4ccccc4)cnc4ccc(OC)cc34)CC2)cc1 | 8 | -1 | 48 | -1 | 3 | -3 | .
CCn1ncc(/C=N\NC(=O)c2ccc3c(c2)c(C)c(C)n3Cc2ccccc2)c1C | -4 | -1 | 9 | -5 | 1 | -5 | .
C/C(=C/CCC(C)[C@H]1CC[C@@]2(C)C3=C(CC[C@]12C)[C@@]1(C)CCC(=O)C(C)(C)[C@@H]1CC3)C(=O)O (some centres undefined) | -1 | 0 | 74* | -5 | 30 | 2 | 3
O=C(O)CN1C(=O)/C(=C\c2cccc(OCc3ccc(Cl)cc3Cl)c2)SC1=S | 4 | 5 | 59* | 2 | 6 | 0 | 38
N#Cc1cc(-c2ccccc2)nc(Oc2ccc(Cl)cc2)n1 | -11 | 0 | 65* | -9 | -6 | -1 | 53*
CS(=O)(=O)N1N=C(c2cccs2)CC1c1ccccc1O (centres undefined) | 3 | -3 | -2 | -1 | -5 | 3 | .
